In ChEMBL document CHEMBL4266009, “One Step Beyond: Design of Substrates Spanning Primed Positions of Zika Virus NS2B-NS3 Protease” (ACS Med Chem Lett, 2018):
Activity calls are given as the source filed them. The calls are words filed in the database; no cut-off is given here. Non-standard residues stand in square brackets, D forms with d. Residues, ends and D or L forms follow the SMILES beside them. Tyr(3-NO2) = N[C@@H](Cc1ccc(O)c([N+](=O)[O-])c1)C(=O)O; 2Abz = Nc1ccccc1C(=O)O

What was measured:
Zika virus [1] = assay: Substrate activity at recombinant ZIKV NS3 pro domain fused NS2B protease assessed as ratio of Kcat to Km in Tris-CHAPS-glycerol buffer at pH 7.4 after 30 mins
Outline: (§1)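 Continuous fluorescence assay (Ex 320, Em 450 nm) in 10 mM Tris-HCl pH 7.4, 20% glycerol, 1 mM CHAPS at 37 °C; substrate (1.0×10-7 to 4×10^-5 M final) added to 1.64×10^-8 M NS2BLNNS3pro. Initial rates from linear portions, inner-filter corrected; KM and kcat from double-reciprocal Michaelis-Menten plots; triplicate, SD ≤20%.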

Zika virus [2] = assay: Substrate activity at recombinant ZIKV NS3 pro domain fused NS2B protease at pH 7.4 after 30 mins by fluorescence assay
Outline: (§2)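 pH profile: NS2BLNNS3pro 1.64×10^-8 M with substrate 2.44×10^-5 M in citrate (pH 3.0), acetate (4.0, 5.0), MES (6.0), MOPS (7.0), Tris (7.4, 10.0) or HEPES (8.0); fluorescence increase followed at 37 °C over 30 min.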

Zika virus [3] = assay: Substrate activity at recombinant ZIKV NS3 pro domain fused NS2B protease at pH 8 to 10 after 30 mins by fluorescence assay; outline: as §2
[4] = Selectivity ratio of substrate activity at recombinant ZIKV NS3 pro domain fused NS2B protease to substrate activity at West Nile virus protease
Zika virus [5] = assay: Substrate activity at 6.86x10'-6M of recombinant ZIKV NS3 pro domain fused NS2B protease; settings: in the assay text read “6.86x10'-10M” for “6.86x10'-6M”
Outline: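 Limit of detection: decreasing amounts of recombinant NS2BLNNS3pro titrated against substrate at 2.44 × 10^-5 M in PBS pH 7.4, 37 °C, 30 min; fluorescence read at 450 nm (Ex 320 nm); detection limit from fluorescence increase versus enzyme concentration; triplicate.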

Zika virus [6] = assay: Substrate activity at recombinant ZIKV NS3 pro domain fused NS2B protease at pH 7.4
Zika virus [7] = assay: Substrate activity at recombinant ZIKV NS3 pro domain fused NS2B protease assessed as ratio of Kcat to Km in PBS at pH 7.4 after 30 mins
Outline: (§3)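 Kinetic constants determined in PBS pH 7.4 with the recombinant NS2BLNNS3pro; cleavage followed by ABZ fluorescence (Ex 320, Em 450 nm) at 37 °C; initial rates fitted and KM, kcat obtained from double-reciprocal Michaelis-Menten plots.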

Zika virus [8] = assay: Substrate activity at recombinant ZIKV NS3 pro domain fused NS2B protease at pH 3 to 6 after 30 mins by fluorescence assay; outline: as §2
Zika virus [9] = assay: Substrate activity at recombinant ZIKV NS3 pro domain fused NS2B protease assessed as Km in Tris-CHAPS-glycerol buffer at pH 7.4 after 30 mins; outline: as §1
Zika virus [10] = assay: Substrate activity at recombinant ZIKV NS3 pro domain fused NS2B protease assessed as Kcat in Tris-CHAPS-glycerol buffer at pH 7.4 after 30 mins; outline: as §1
Zika virus [11] = assay: Substrate activity at recombinant ZIKV NS3 pro domain fused NS2B protease assessed as Kcat in PBS at pH 7.4 after 30 mins; outline: as §3
Zika virus [12] = assay: Substrate activity at recombinant ZIKV NS3 pro domain fused NS2B protease assessed as Km in PBS at pH 7.4 after 30 mins; outline: as §3
Zika virus [13] = assay: Substrate activity at recombinant ZIKV NS3 pro domain fused NS2B protease by HPLC method

CC(=O)N[C@H](CCCNC(=N)N)C(=O)N[C@@H](CCCCN)C(=O)N[C@@H](CCCN)C(=O)N[C@@H](CCCNC(=N)N)C(=O)Nc1ccc2c(CC(N)=O)cc(=O)oc2c1
kcat/Km (Zika virus [1]): 1.1 ×10⁶ /M/s

CC(C)[C@H](NC(=O)c1ccccc1N)C(=O)N[C@@H](CCCCN)C(=O)N[C@@H](CCCCN)C(=O)N[C@@H](CCCNC(=N)N)C(=O)N[C@@H](C)C(=O)N[C@@H](C)C(=O)N[C@@H](CC(=O)O)C(=O)N[C@@H](Cc1ccc(O)c([N+](=O)[O-])c1)C(N)=O (H-[2Abz]VKKRAAD[Tyr(3-NO2)]-NH2)
Activity (Zika virus [2]): Active

CC(C)[C@H](NC(=O)c1ccccc1N)C(=O)N[C@@H](CCCCN)C(=O)N[C@@H](CCCCN)C(=O)N[C@@H](CCCNC(=N)N)C(=O)N[C@@H](C)C(=O)N[C@@H](C)C(=O)N[C@@H](CCC(=O)O)C(=O)N[C@@H](Cc1ccc(O)c([N+](=O)[O-])c1)C(N)=O (H-[2Abz]VKKRAAE[Tyr(3-NO2)]-NH2)
Activity (Zika virus [2]): Active

CC(C)[C@H](NC(=O)c1ccccc1N)C(=O)N[C@@H](CCCCN)C(=O)N[C@@H](CCCCN)C(=O)N[C@@H](CCCNC(=N)N)C(=O)N[C@@H](C)C(=O)N[C@@H](C)C(=O)N[C@@H](Cc1c[nH]c2ccccc12)C(=O)N[C@@H](Cc1ccc(O)c([N+](=O)[O-])c1)C(N)=O (H-[2Abz]VKKRAAW[Tyr(3-NO2)]-NH2)
Activity (Zika virus [3]): Active | Activity (Zika virus [2]): Active | Ratio [4]: 200 | Activity (Zika virus [5]): Active | Activity (Zika virus [6]): Active | kcat/Km (Zika virus [7]): 2.32 ×10⁶ /M/s | Activity (Zika virus [8]): inactive | Km (Zika virus [9]): 1.23 µM | kcat (Zika virus [10]): 151 s⁻¹ | kcat (Zika virus [11]): 16.3 s⁻¹ | Km (Zika virus [12]): 6.97 µM | Activity (Zika virus [13]): Active | kcat/Km (Zika virus [1]): 1.26 ×10⁸ /M/s
